The source of these data is ChEMBL document CHEMBL1921671, “Benzisothiazolinone as a useful template for the design of new monoacylglycerol lipase inhibitors: investigation of the target residues and comparison with octhilinone” (Bioorg Med Chem Lett, 2011).

Broadly, the inhibition is the share of the control response that was lost under treatment. What is called IC50 is the concentration that gives 50% inhibition.

Where a chain is given by its changes, count along the chain named. Activity calls are given as the source filed them. The rule behind the calls is not given here.

For test [1], the target named is T1, Fatty-acid amide hydrolase 1 (Homo sapiens) (UniProt O00519).
T1 sequence (whole entry): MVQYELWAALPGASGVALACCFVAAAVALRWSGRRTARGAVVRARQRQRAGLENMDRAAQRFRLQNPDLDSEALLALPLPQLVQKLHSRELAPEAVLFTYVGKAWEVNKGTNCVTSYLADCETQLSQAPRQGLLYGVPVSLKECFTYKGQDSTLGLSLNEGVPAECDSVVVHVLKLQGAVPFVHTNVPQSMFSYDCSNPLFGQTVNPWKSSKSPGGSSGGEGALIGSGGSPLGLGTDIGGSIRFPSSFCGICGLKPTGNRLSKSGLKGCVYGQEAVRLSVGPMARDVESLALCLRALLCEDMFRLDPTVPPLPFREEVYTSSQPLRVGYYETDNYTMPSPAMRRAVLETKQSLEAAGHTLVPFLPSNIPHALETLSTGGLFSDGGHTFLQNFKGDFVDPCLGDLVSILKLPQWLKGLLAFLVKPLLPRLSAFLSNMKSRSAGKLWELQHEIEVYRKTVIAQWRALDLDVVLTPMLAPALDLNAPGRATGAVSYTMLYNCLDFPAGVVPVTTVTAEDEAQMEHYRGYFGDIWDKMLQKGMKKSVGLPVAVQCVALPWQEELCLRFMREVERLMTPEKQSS
The test is described as follows: Inhibition of human recombinant FAAH assessed as conversion of [3H]AEA to [3H]ethanolamine at 1 mM after 10 mins by liquid scintillation counting.

For test [2], the target named is T2, Monoglyceride lipase (Homo sapiens) (UniProt Q99685).
T2 sequence (whole entry): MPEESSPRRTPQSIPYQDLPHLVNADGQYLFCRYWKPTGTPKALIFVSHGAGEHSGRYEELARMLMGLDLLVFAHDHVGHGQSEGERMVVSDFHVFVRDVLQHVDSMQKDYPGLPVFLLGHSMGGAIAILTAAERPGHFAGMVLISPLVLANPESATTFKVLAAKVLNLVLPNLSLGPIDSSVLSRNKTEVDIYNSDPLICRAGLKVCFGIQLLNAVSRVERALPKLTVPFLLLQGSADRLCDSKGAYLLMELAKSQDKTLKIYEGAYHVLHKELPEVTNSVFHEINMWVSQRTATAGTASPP
The experiment in a line: Inhibition of human recombinant MAGL assessed as [3H]oleoylglycerol hydrolysis at 1 mM after 10 mins by liquid scintillation counting. In short, it runs like this: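 Single-concentration test at 10^-3 M against purified recombinant human MAGL, 5 ng. Inhibitor preincubated 10 min at 37 °C. [3H]-2-oleoylglycerol at 10 µM final hydrolysed 10 min at 37 °C in 50 mM Tris pH 8.0 with BSA. Reaction quenched with cold methanol/chloroform. Aqueous-layer radioactivity read by scintillation, blanks subtracted, and result expressed as % inhibition.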

The target of test [3] is T2, Monoglyceride lipase (Homo sapiens). The test is described as follows: Inhibition of human recombinant MAGL assessed as [3H]oleoylglycerol hydrolysis preincubated for 30 mins at 37 degC by liquid scintillation counting. An outline of the steps:
(§1)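 Purified recombinant human MAGL (5 ng; 50 mM Tris pH 8.0, 0.1% BSA) preincubated with inhibitor at the line's time and temperature. Then incubated 10 min at 37 °C with 2-OG (10 µM final; [3H]-2-OG 50,000 dpm; Tris pH 8.0 with 0.6% BSA). Stopped with ice-cold methanol:chloroform 1:1 and centrifuged. Aqueous-phase radioactivity counted by liquid scintillation. No-enzyme blanks subtracted.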

The species named for test [4] is Homo sapiens. The experiment in a line: Selectivity ratio of IC50 for human recombinant FAAH to IC50 for human recombinant MAGL by liquid scintillation counting.
Test [5] has as its target T2, Monoglyceride lipase (Homo sapiens). The test is described as follows: Inhibition of human recombinant MAGL assessed as [3H]oleoylglycerol hydrolysis preincubated for 10 mins at 37 degC by liquid scintillation counting. In short, it runs like this: as §1
Test [6] addresses T3, Monoglyceride lipase (Homo sapiens, UniProt Q99685).
T3 sequence (Q99685 whole entry): T2 sequence (whole entry)
The experiment in a line: Inhibition of human recombinant MAGL assessed as inhibition of 2-oleoylglycerol hydrolysis preincubated for 10 mins by LC/MS analysis.

Test [7] deals with T2, Monoglyceride lipase (Homo sapiens). The test is described as follows: Inhibition of human recombinant MAGL assessed as [3H]oleoylglycerol hydrolysis at 10^-5 M preincubated for 5 mins measured after 15 mins by liquid scintillation counting in the presence of dithiothreitol.
Test [8] concerns T4, Monoglyceride lipase (Homo sapiens), Q99685 [C242A].
T4 sequence (whole entry): T2 sequence (whole entry) with C242A
The test is described as follows: Inhibition of human MAGL C242A mutant.

A short description of test [9]: Selectivity ratio of IC50 for rat MAGL to IC50 for human MAGL.
The target in test [10] is T5, Fatty-acid amide hydrolase 1 (Homo sapiens, UniProt O00519).
T5 sequence (O00519 whole entry): T1 sequence (whole entry)
The test is described as follows: Inhibition of human recombinant FAAH assessed as conversion of [3H]AEA to [3H]ethanolamine after 10 mins by liquid scintillation counting.

In test [11] the test system is T6, Monoglyceride lipase (Homo sapiens), Q99685 [C201A].
T6 sequence (whole entry): T2 sequence (whole entry) with C201A
The experiment in a line: Inhibition of human MAGL C201A mutant.

The subject of test [12] is T7, Monoglyceride lipase (Homo sapiens), Q99685 [C201A,C208A,C242A].
T7 sequence (whole entry): T2 sequence (whole entry) with C201A, C208A, C242A
The experiment in a line: Inhibition of human MAGL C201A/C208A/C242A mutant.

For test [13], the species on record is Homo sapiens. The test is described as follows: Selectivity ratio of IC50 for human recombinant FAAH to IC50 for human recombinant MAGL by liquid scintillation counting of radiolabeled 2-OG hydrolysis.
The subject of test [14] is T8, Monoglyceride lipase (Homo sapiens), Q99685 [C208A].
T8 sequence (whole entry): T2 sequence (whole entry) with C208A
The experiment in a line: Inhibition of human MAGL C208A mutant.

Test [15] addresses T2, Monoglyceride lipase (Homo sapiens). The experiment in a line: Inhibition of human recombinant MAGL assessed as [3H]oleoylglycerol hydrolysis preincubated for 10 mins at room temperature by liquid scintillation counting. In short, it runs like this: as §1
Test [16] addresses T9, Monoglyceride lipase (Rattus norvegicus, UniProt Q8R431).
T9 sequence (Q8R431 whole entry): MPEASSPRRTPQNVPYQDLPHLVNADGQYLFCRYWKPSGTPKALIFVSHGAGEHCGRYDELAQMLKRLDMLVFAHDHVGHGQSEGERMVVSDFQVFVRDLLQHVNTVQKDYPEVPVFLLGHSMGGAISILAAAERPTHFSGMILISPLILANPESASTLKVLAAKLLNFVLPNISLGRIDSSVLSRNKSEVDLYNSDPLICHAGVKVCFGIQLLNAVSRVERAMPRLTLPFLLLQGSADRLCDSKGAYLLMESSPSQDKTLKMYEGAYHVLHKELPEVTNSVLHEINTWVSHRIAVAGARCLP
The experiment in a line: Inhibition of rat recombinant N-terminal his-tagged MAGL expressed in Escherichia coli DH5alpha assessed as 2-oleoylglycerol hydrolysis after 10 mins by LC/MS analysis.

Test [17] deals with T3, Monoglyceride lipase. The test is described as follows: Inhibition of human recombinant MAGL assessed as [3H]oleoylglycerol hydrolysis after 10 mins by liquid scintillation counting. An outline of the steps:
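Purified recombinant human MAGL, 5 ng, in 50 mM Tris pH 8.0 with 0.1% BSA, preincubated with […]. Substrate [3H]-2-oleoylglycerol at 10 µM final in Tris pH 8.0 with 0.6% BSA. Reaction run 10 min at 37 °C and stopped with ice-cold 1:1 methanol/chloroform, then centrifuged. Aqueous-phase radioactivity counted by liquid scintillation; no-enzyme blanks subtracted.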

Test [18] has as its target T2, Monoglyceride lipase (Homo sapiens). The experiment in a line: Inhibition of human recombinant MAGL assessed as inhibition of [3H]oleoylglycerol hydrolysis preincubated for 30 mins at room temperature by liquid scintillation counting. An outline of the steps: as §1

As to `c1ccc(-c2ccc(COc3nsc4ccccc34)cc2)cc1`, the inhibition in test [1] stood at 50%. In test [2], the inhibition result was “inactive”.

Take `CCCCCCCCn1sc2ccccc2c1=O`: the inhibition entry in [3], in [5], in test [14], in test [15] and in [18] was “Active” each time. In addition, the Ratio IC50 stood at 21.2 in the test filed under Homo sapiens [4], 11 in [9] and 53 in the test listed under Homo sapiens [13]. Moreover, the IC50 at Monoglyceride lipase [6] is 0.66 µM; in test [10] it was 35.2 µM; on Monoglyceride lipase [16] it was 0.059 µM; on Monoglyceride lipase [17], 1.66 µM. The inhibition result in test [7], in test [8], in test [11] and in [12] was “inactive” in each case.

For `CCCCCCCCn1c(=O)sc2ccccc21`, the IC50 in test [10] turned out to be 309 µM. Moreover, the inhibition in [2] is 72%.

In the case of `CCCCCCCCN1Cc2ccccc2C1=O`, the inhibition result in [1] and in test [2] was “inactive” throughout.

Regarding `O=c1c2ccccc2sn1Cc1ccc(-c2ccccc2)cc1`, in the test listed under Homo sapiens [4], the Ratio IC50 is 73. Moreover, the concentration for half-maximal inhibition (IC50) in test [10] was 30 µM; on Monoglyceride lipase [17] it was 0.41 µM.

For the molecule `CCCCCCCCn1c(=O)oc2ccccc21`, in [10], the IC50 came to 129 µM. In addition, in test [2], the inhibition was determined as 26%.

Consider `CCCCCCCCn1sccc1=O` [OCTHILINONE], for which the half-inhibitory concentration (IC50) was 0.14 µM at Monoglyceride lipase [6], 18.9 µM in test [10] and 1.09 µM on Monoglyceride lipase [17].

Turning to `CCCCCCCCOc1noc2ccccc12`, the Ratio IC50 in the test filed under Homo sapiens [4] amounted to 0.47. Moreover, the IC50 stood at 31.6 µM in [10] and 67.9 µM at Monoglyceride lipase [17].

As to `CCCCCCCCOc1nsc2ccccc12`, the inhibition in test [1] came out at 43%; in test [2], 55%.

Regarding `CCCCCCCCN1C(=O)c2ccccc2C1=O`, the inhibition entry in test [1] and in test [2] was “inactive” throughout.

Consider `CCCCCCCCn1oc2ccccc2c1=O`, for which the Ratio IC50 in the test filed under Homo sapiens [4] was found to be 0.16. The values for the IC50 (in [10]; at Monoglyceride lipase [17]) were 44.7 µM and 275 µM, respectively.

Take `CCCCCCCCN1SCCC1=O`: the inhibition result in test [3], in test [5], in test [15] and in test [18] was “Active” throughout. Further, the Ratio IC50 was 17.3 in the test filed under Homo sapiens [4], 1.5 in test [9] and 53 in the test listed under Homo sapiens [13]. Besides, the inhibition result in [7], in test [8], in test [11], in [12] and in test [14] was “inactive” each time.
